Values after ≈ are worked out from the molar mass of the structure shown.
Tested on: not listed separately
Assay: Cytotoxicity against African green monkey Vero cells assessed as decrease in cell viability after 72 hrs by MTT assay
Type: cell-based
Details: chlorocebus sabaeus
Summary of the method: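 Vero cells grown in MEM with Earle's salts plus 10% FBS, 37 °C, 5% CO2; seeded at 1 × 10⁴ cells per well, allowed 24 h recovery, then medium replaced with assay medium with or without compound (1000 to 4 μg/mL). After 72 h exposure, viability read by MTT; CC50 calculated by Bliss analysis.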

Compound	CC50 at 72 h [µM]
Cc1ccc2nc(C)c(C(=O)NCCNc3ccc(C(C)(C)C)cc3)n2c1	57.6
COc1ccc(NCCNC(=O)c2c(C)nc3ccc(C)cn23)cc1	193

Tested on: not listed separately
Assay: Selectivity index, ratio of CC50 for African green monkey Vero cells to MIC=>90 for Mycobacterium tuberculosis H37Rv ATCC 27294
Type: toxicity
Details: read-out: Selectivity Index
Summary of the method: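 Vero cells in MEM with Earle's salts and 10% FBS, 37 °C, 5% CO₂. Seeded at 1×10⁴ cells/well and recovered 24 h. Exposed to compound at 1000 to 4 μg/mL for 72 h. Viability by MTT. CC50 by Bliss analysis. SI is CC50 divided by MABA MIC against H37Rv ATCC 27294.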

Compound	selectivity ratio
Cc1ccc2nc(C)c(C(=O)NCCNc3ccc(C(C)(C)C)cc3)n2c1	1400
COc1ccc(NCCNC(=O)c2c(C)nc3ccc(C)cn23)cc1	4400

Tested on: Mycobacterium tuberculosis
Assay: Antimycobacterial activity against Mycobacterium tuberculosis H37Rv ATCC 27294 after 7 days by microplate Alamar blue assay
Type: functional
Details: H37Rv ATCC 27294, 168 h
Summary of the method: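 MABA against replicating M. tuberculosis. Cells grown to late log phase (70–100 Klett units) in 7H9 broth with 0.2% glycerol, 0.05% Tween 80 and 10% ADC. They were washed in PBS, filtered (8 µm) and frozen. Twofold compound dilutions received 2×10^5 CFU per well at 37 °C. Tween 80 and Alamar blue were added on day 7, then 16–24 h more. Fluorescence read at 530/590 nm. MIC = lowest concentration giving ≥90% fluorescence reduction versus bacterium-only controls.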

Compound	MIC90 [µM]
Cc1ccc2nc(C)c(C(=O)N3CCN(c4ccc(F)cc4F)CC3)n2c1	> 86
Cc1ccc2nc(C)c(C(=O)NCCNc3ccc([N+](=O)[O-])cc3)n2c1	> 90
Cc1ccc2nc(C)c(C(=O)NCCOCc3ccccc3)n2c1	1.93 (≈ 0.624 µg/mL)
NNC(=O)c1ccncc1 [ISONIAZID]	0.36 (≈ 0.0494 µg/mL)
Cc1ccc2nc(C)c(C(=O)NCCNc3cccc(C(F)(F)F)c3)n2c1	5.31 (≈ 2 µg/mL)
Cc1ccc2nc(C)c(C(=O)NCCNc3ccc(Br)cc3)n2c1	0.64 (≈ 0.248 µg/mL)
Cc1ccc2nc(C)c(C(=O)N3CCC(c4ccc(F)cc4)CC3)n2c1	90.3 (≈ 31.7 µg/mL)
Cc1ccn2c(C(=O)NCCCNc3ccccc3)c(C)nc2c1	12.4 (≈ 4.01 µg/mL)
Cc1ccn2c(C(=O)NCCCNc3ccc([N+](=O)[O-])cc3)c(C)nc2c1	> 87
CO[C@H]1/C=C/O[C@@]2(C)Oc3c(C)c(O)c4c(O)c(c(/C=N/N5CCN(C)CC5)c(O)c4c3C2=O)NC(=O)/C(C)=C\C=C\[C@H](C)[C@H](O)[C@@H](C)[C@@H](O)[C@@H](C)[C@H](OC(C)=O)[C@@H]1C [RIFAMPIN]	0.071 (≈ 0.0584 µg/mL)
Cc1ccc2nc(C)c(C(=O)NCCCOc3ccc(Br)cc3)n2c1	0.62 (≈ 0.249 µg/mL)
Cc1ccc2nc(C)c(C(=O)NCCCNc3ccccc3)n2c1	6.21 (≈ 2 µg/mL)
COc1ccc(NCCNC(=O)c2c(C)nc3cc(C)ccn23)cc1	47.3 (≈ 16 µg/mL)
Cc1ccc2nc(C)c(C(=O)N3CCN(c4ccccc4F)CC3)n2c1	> 90
Cc1ccc2nc(C)c(C(=O)NCCOc3ccc(Br)cc3)n2c1	0.038 (≈ 0.0148 µg/mL)
Cc1ccc2nc(C)c(C(=O)N3CCN(c4ccc([N+](=O)[O-])cc4)CC3)n2c1	84.4 (≈ 32 µg/mL)
Cc1ccc2nc(C)c(C(=O)NCCNc3ccccc3)n2c1	0.81 (≈ 0.25 µg/mL)
Cc1ccc2nc(C)c(C(=O)NCCNc3ccc(C)c(C)c3)n2c1	0.18 (≈ 0.0606 µg/mL)
Cc1ccc2nc(C)c(C(=O)N3CCN(c4ccncc4)CC3)n2c1	95 (≈ 31.9 µg/mL)
Cc1ccc2nc(C)c(C(=O)N3CCN(c4ccc(Cl)cc4)CC3)n2c1	43.5 (≈ 16 µg/mL)

Compound	MIC90 [µM]
Cc1ccc2nc(C)c(C(=O)NCCNCc3ccc(Br)cc3)n2c1	9.97 (≈ 4 µg/mL)
Cc1ccc2nc(C)c(C(=O)NCCN3CCN(c4ccccc4)CC3)n2c1	0.66 (≈ 0.249 µg/mL)
Cc1ccc2nc(C)c(C(=O)NCCNc3ccc(Cl)c(F)c3)n2c1	1.39 (≈ 0.502 µg/mL)
Cc1ccc2nc(C)c(C(=O)N3CCN(c4ccccc4)CC3)n2c1	95.4 (≈ 31.9 µg/mL)
Cc1ccc2nc(C)c(C(=O)NCCCNc3ccc(F)cc3)n2c1	1.47 (≈ 0.5 µg/mL)
Cc1ccc2nc(C)c(C(=O)N3CCN(c4ccc(F)cc4)CC3)n2c1	90.3 (≈ 31.8 µg/mL)
Cc1ccc2nc(C)c(C(=O)N3CCN(c4ccc(Br)cc4)CC3)n2c1	> 77
Cc1ccc2nc(C)c(C(=O)NCCOCc3ccc(Br)cc3)n2c1	0.62 (≈ 0.249 µg/mL)
Cc1ccc2nc(C)c(C(=O)NCCNc3ccc(C(C)(C)C)cc3)n2c1	0.041 (≈ 0.0149 µg/mL)
Cc1ccc2nc(C)c(C(=O)NCCCNc3ccc(C(C)(C)C)cc3)n2c1	1.32 (≈ 0.5 µg/mL)
Cc1ccc2nc(C)c(C(=O)NCCNCc3ccccc3)n2c1	49.6 (≈ 16 µg/mL)
Cc1ccc2nc(C)c(C(=O)NCCCNc3ccc([N+](=O)[O-])cc3)n2c1	> 87
COc1ccc(N2CCN(C(=O)c3c(C)nc4ccc(C)cn34)CC2)cc1	> 87
Cc1ccc(N2CCN(C(=O)c3c(C)nc4ccc(C)cn34)CC2)cc1	46 (≈ 16 µg/mL)
Cc1ccc2nc(C)c(C(=O)NCCNc3ccc(F)cc3)n2c1	1.53 (≈ 0.499 µg/mL)
Cc1ccc2nc(C)c(C(=O)NCCNc3ccc(C(F)(F)F)cc3)n2c1	42.5 (≈ 16 µg/mL)
COc1ccc(NCCNC(=O)c2c(C)nc3ccc(C)cn23)cc1	0.044 (≈ 0.0149 µg/mL)
Cc1ccn2c(C(=O)NCCCNc3ccc(C(C)(C)C)cc3)c(C)nc2c1	10.6 (≈ 4 µg/mL)
Cc1ccc2nc(C)c(C(=O)N3CCN(c4ccccn4)CC3)n2c1	> 95
Cc1ccc2nc(C)c(C(=O)NCCNc3ccccc3F)n2c1	0.76 (≈ 0.248 µg/mL)
